Results on two compounds are retold here after ChEMBL document CHEMBL1671756, “In vitro and in vivo antifungal susceptibilities of the Mucoralean fungus Cunninghamella” (2010).

Activity calls are given as the source filed them. No cut-off for these calls is given here.

For test [1], the system named is Cunninghamella bertholletiae. The test is described as follows: Antifungal activity against Cunninghamella bertholletiae UTHSC 03-2241 infected in neutropenic OF1 mouse assessed as increase in mouse survival rate at 60 mg/kg, po qd administered 1 day after infection. Details: dose 60 mg/kg. Format: functional, organism-based. In outline:
(§1)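 Male OF1 mice, about 30 g, made neutropenic with cyclophosphamide 200 mg/kg i.p. plus 5-fluorouracil 150 mg/kg i.v. 1 day before challenge. Infected i.v. via the lateral tail vein with 1 × 10⁴ CFU of hemacytometer-counted sporangiospores in 0.2 ml saline. Ceftazidime 5 mg/day s.c. on days 1–7. Oral treatment started 24 h after challenge; 10 mice per group; checked daily for 20 days; Kaplan-Meier mean survival time, log-rank test.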

For test [2], the system named is Cunninghamella bertholletiae. The test can be described thus: Antifungal activity against Cunninghamella bertholletiae UTHSC 05-2275 infected in neutropenic OF1 mouse assessed as decreased fungal load in brain at 80 mg/kg, po qd administered 1 day post infection measured after 4 to 5 days relative to untreated control. Format: functional, organism-based. Details: dose 80 mg/kg. In a few lines: (§2)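 Neutropenic male OF1 mice (cyclophosphamide 200 mg/kg i.p. plus 5-fluorouracil 150 mg/kg i.v., day −1) were given 1 × 10⁴ CFU sporangiospores i.v. in 0.2 ml saline. Treatment from 24 h: 0.8 mg/kg i.v. or oral doses once daily; 10 mice per group. Killed at day 5 (day 4 if moribund). About half of brain, lungs and kidneys homogenized in saline; 10-fold dilutions plated on PDA for 24 h at 35°C; log₁₀ CFU/g tissue.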

Test [3] relates to Cunninghamella bertholletiae. The test can be described thus: Antifungal activity against Cunninghamella bertholletiae UTSCH 05-2275 infected in diabetic OF1 mouse assessed as decreased fungal load in lung at 80 mg/kg, po qd administered 1 day post infection measured after 4 to 5 days relative to untreated control. Format: functional, organism-based. Details: dose 80 mg/kg. In outline:
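Male OF1 mice (mean 30 g) made diabetic with a single i.p. dose of streptozocin 210 mg/kg; blood glucose >250 mg/dl at day 10 qualified. Ceftazidime 5 mg/day s.c. given on days 1–7. Challenge by lateral tail vein with 1 × 10⁵ CFU sporangiospores in 0.2 ml saline. Oral dosing once daily for 7 days, starting 1 day after challenge. Untreated controls. Ten mice per group.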

Test [4] concerns Cunninghamella bertholletiae. The test is described as follows: Antifungal activity against Cunninghamella bertholletiae UTHSC 05-2275 infected in neutropenic OF1 mouse assessed as increase in mouse survival rate at 25 mg/kg, po bid administered 1 day after infection for 7 days relative to untreated control.
Test [5] has as its system Cunninghamella bertholletiae. The test can be described thus: Antifungal activity against Cunninghamella bertholletiae UTSCH 05-2275 infected in diabetic OF1 mouse assessed as decreased fungal load in brain at 40 mg/kg, po qd administered 1 day post infection measured after 4 to 5 days relative to untreated control. The class given is functional, organism-based. Also on record: dose 40 mg/kg. In outline:
(§3)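 Diabetic male OF1 mice (streptozocin 210 mg/kg i.p.; glucose above 250 mg/dl) were challenged i.v. with 1 × 10⁵ CFU sporangiospores. Oral once-daily dosing from day 1 for 7 days; 10 mice per group. Killed at day 5 (day 4 if moribund). About half of each organ homogenized in saline; serial 10-fold dilutions plated on PDA for 24 h at 35°C; log₁₀ CFU/g tissue.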

The subject of test [6] is Cunninghamella bertholletiae. The test is described as follows: Antifungal activity against Cunninghamella bertholletiae FMR 9598 infected in neutropenic OF1 mouse assessed as increase in mouse survival rate at 60 mg/kg, po qd administered 1 day after infection for 7 days relative to untreated control. The class given is functional, organism-based. Also on record: dose 60 mg/kg. In outline: as §1

Test [7] deals with Cunninghamella bertholletiae. The test is described as follows: Antifungal activity against Cunninghamella bertholletiae UTHSC 05-2275 infected in diabetic OF1 mouse assessed as increase in mouse survival rate at 80 mg/kg, po qd administered 1 day after infection for 7 days relative to untreated control. Format: functional, organism-based. Also on record: dose 80 mg/kg. In outline: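 Male OF1 mice made diabetic with streptozocin 210 mg/kg i.p.; blood glucose above 250 mg/dl at day 10 required. Infected i.v. via the tail vein with 1 × 10⁵ CFU sporangiospores in 0.2 ml saline. Ceftazidime 5 mg/day s.c. on days 1–7. Oral once-daily treatment from day 1 for 7 days; 10 mice per group; followed for 20 days; Kaplan-Meier mean survival time, log-rank test.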

Test [8] concerns Cunninghamella bertholletiae. The test is described as follows: Antifungal activity against Cunninghamella bertholletiae UTHSC 03-2241 infected in neutropenic OF1 mouse assessed as decreased fungal load in brain at 60 mg/kg, po qd administered 1 day post infection measured after 4 to 5 days relative to untreated control. Format: functional, organism-based. Details: dose 60 mg/kg. In a few lines:
as §2

Test [9] relates to Cunninghamella bertholletiae. The test can be described thus: Antifungal activity against Cunninghamella bertholletiae UTHSC 05-2275 infected in neutropenic OF1 mouse assessed as decreased fungal load in lung at 40 mg/kg, po qd administered 1 day post infection measured after 4 to 5 days relative to untreated control. The class given is functional, organism-based. Details: dose 40 mg/kg. In a few lines:
as §2

Test [10] relates to Cunninghamella bertholletiae. The test can be described thus: Antifungal activity against Cunninghamella bertholletiae FMR-9598 infected in neutropenic OF1 mouse assessed as decreased fungal load in brain at 60 mg/kg, po qd administered 1 day post infection measured after 4 to 5 days relative to untreated control. The class given is functional, organism-based. Also on record: dose 60 mg/kg. In a few lines:
as §2

The test system of test [11] is Cunninghamella bertholletiae. The test is described as follows: Antifungal activity against Cunninghamella bertholletiae UTSCH 05-2275 infected in diabetic OF1 mouse assessed as decreased fungal load in kidney at 40 mg/kg, po qd administered 1 day post infection measured after 4 to 5 days relative to untreated control. Format: functional, organism-based. Also on record: dose 40 mg/kg. In outline: as §3

Test [12] has as its system Cunninghamella bertholletiae. The test can be described thus: Antifungal activity against Cunninghamella bertholletiae UTHSC 04-2581 infected in neutropenic OF1 mouse assessed as decreased fungal load in kidney at 0.8 mg/kg, iv qd administered 1 day post infection measured after 4 to 5 days relative to untreated control. Also on record: dose 0.8 mg/kg. The class given is functional, organism-based. In outline:
as §2

Test [13] deals with Cunninghamella bertholletiae. The test is described as follows: Antifungal activity against Cunninghamella bertholletiae UTHSC 03-2241 infected in neutropenic OF1 mouse assessed as increase in mouse survival rate at 0.8 mg/kg, iv qd administered 1 day after infection for 7 days relative to untreated control. Also on record: dose 0.8 mg/kg. The class given is functional, organism-based. In outline: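 Male OF1 mice (~30 g) were made neutropenic with cyclophosphamide 200 mg/kg i.p. plus 5-fluorouracil 150 mg/kg i.v. 1 day before challenge. Challenge was 1 × 10⁴ CFU sporangiospores in 0.2 ml saline via the lateral tail vein. Mice got ceftazidime 5 mg/day s.c. on days 1–7. Dosing started 24 h post-challenge for 7 days. There were 10 mice/group, observed daily for 20 days. Kaplan-Meier analysis with log-rank test.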

The subject of test [14] is Cunninghamella bertholletiae. The test is described as follows: Antifungal activity against Cunninghamella bertholletiae UTSCH 05-2275 infected in diabetic OF1 mouse assessed as decreased fungal load in kidney at 0.8 mg/kg, iv qd administered 1 day post infection measured after 4 to 5 days relative to untreated control. Format: functional, organism-based. Details: dose 0.8 mg/kg. In outline: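 Diabetic OF1 mice (streptozocin 210 mg/kg i.p.; glucose >250 mg/dl) were infected i.v. with 1 × 10⁵ CFU, with ceftazidime cover. Ten per group were treated from day 1 and killed day 5, or day 4 if moribund. Half-organ homogenates (brain, lung, kidney) in 1 ml saline were serially diluted 10-fold on PDA, incubated 24 h at 35°C, and reported as log₁₀ CFU/g tissue.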

For test [15], the system named is Cunninghamella bertholletiae. The test is described as follows: Antifungal activity against Cunninghamella bertholletiae UTHSC 04-2581 infected in neutropenic OF1 mouse assessed as decreased fungal load in lung at 0.8 mg/kg, iv qd administered 1 day post infection measured after 4 to 5 days relative to untreated control. Details: dose 0.8 mg/kg. The class given is functional, organism-based. In outline:
as §2

Test [16] concerns Cunninghamella bertholletiae. The test is described as follows: Antifungal activity against Cunninghamella bertholletiae FMR-9598 infected in neutropenic OF1 mouse assessed as decreased fungal load in lung at 0.8 mg/kg, iv qd administered 1 day post infection measured after 4 to 5 days relative to untreated control. Details: dose 0.8 mg/kg. The class given is functional, organism-based. In outline: as §2

For the compound `CC[C@@H]([C@H](C)O)n1ncn(-c2ccc(N3CCN(c4ccc(OC[C@@H]5CO[C@@](Cn6cncn6)(c6ccc(F)cc6F)C5)cc4)CC3)cc2)c1=O` [POSACONAZOLE], the outcome in [1], in test [2], in [3], in test [6], in test [7] and in test [8] was Active. Also, the result in test [9], in test [10] and in [11] was Active. Moreover, the outcome in test [4] and in test [5] was inactive.

`C[C@@H]1[C@H](O)[C@@H](C)/C=C/C=C/C=C/C=C/C=C/C=C/C=C/[C@H](O[C@@H]2O[C@H](C)[C@@H](O)[C@H](N)[C@@H]2O)C[C@@H]2O[C@](O)(C[C@@H](O)C[C@@H](O)[C@H](O)CC[C@@H](O)C[C@@H](O)CC(=O)O[C@H]1C)C[C@H](O)[C@H]2C(=O)O` [AMPHOTERICIN B]: the result in test [12], in test [13], in test [14], in test [15] and in test [16] was Active.
